# Measurements from PubChem BioAssay AID743061 (The Scripps Research Institute Molecular Screening Center, 2013).
# Target: Methionine--tRNA ligase, mitochondrial (Homo sapiens) (UniProt Q96GW9)
# Test: inhibitors of human mitochondrial MetRS, late-stage follow-up, selectivity assay for T. brucei MetRS inhibitor project, biochemical, radioactivity, round 1 (AID 743061);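 also: 0% = DMSO with full reaction and 100% = DMSO wells lacking tRNA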
# Conditions: recombinant human mtMetRS, [3H]Met tRNA charging, at 10 µM, stronger effect = higher value
# How it was run: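 System: recombinant human mitochondrial methionyl-tRNA synthetase (MetRS); Buffer or medium: pH 8.0 reaction buffer containing 2.5 mM ATP; Controls: high DMSO, low without tRNA; Reagent: [3H]Met 240 nM plus bulk E. coli tRNA; Schedule: 15 min preincubation, 1 h reaction, room temperature; Measured by: scintillation counts of TCA-precipitated charged tRNA on filters.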
row,Compound,inhibition [%]
1,Cn1c(CCNC(=O)c2ccc(Cl)cc2)nc2ccccc21,12.5
2,CN(Cc1cc(Cl)cc(Cl)c1)[C@H]1C[C@H]2c3[nH]c4ccccc4c3CCN2C(=O)[C@H]1CO,80.3
3,CC1Cc2ccccc2N1C(=O)Cn1cc(C(=O)C(=O)N2CCOCC2)c2ccccc21 (centres undefined),7.77
4,O=C(Cn1cc(C(=O)c2ccco2)c2ccccc21)Nc1cccc(C(F)(F)F)c1,19.7
5,CC(C)(C)[C@H]1C=C(C(=O)NCc2nc3ccccc3[nH]2)O[C@@H](OCc2ccc(CO)cc2)C1,10.3
6,COc1ccc(CCN(C(=O)c2cccc(F)c2)C2CC(=O)N(c3ccc(Br)cc3)C2=O)cc1 (centres undefined),4.36
7,CCC(=O)c1cn(CC(=O)Nc2cccc(C(F)(F)F)c2)c2ccccc12,-3.88
8,CCN(CC)C(=O)C(=O)c1cn(CC(=O)Nc2cccc(OC)c2)c2ccccc12,17.3
9,Clc1ccc(-c2nnc(SCc3nc4ccccc4[nH]3)o2)c(Cl)c1,41.9
10,O=C(Cn1cc(C(=O)C(=O)N2CCOCC2)c2ccccc21)NCC1CCCO1 (centres undefined),5.42
11,COc1ccccc1NC(=O)Cn1cc(C(=O)C(=O)N2CCOCC2)c2ccccc21,-8.03
12,CC(=O)c1ccc(N2CCN(C(=O)CCCn3c(=O)[nH]c4ccc(Br)cc4c3=O)CC2)cc1,7.87
13,O=C(NCc1nc2ccccc2[nH]1)C1=C[C@H](c2ccc(Br)cc2)C[C@H](OCCCCO)O1,-2.4
14,O=C(NCCc1nc2ccccc2[nH]1)c1ccc(Cl)cc1Cl,48.7
15,O=C(CC=NOCc1ccc([N+](=O)[O-])cc1)Nc1ccc(Br)cc1,-6.71
16,CCO[C@@H]1OC(C(=O)NCc2nc3ccccc3[nH]2)=C[C@H](c2ccc(Br)cc2)[C@H]1CCCO,-6.53
17,COc1ccccc1NS(=O)(=O)c1cccc(NC(=O)Nc2ccccc2)c1,19.1

row,Compound,inhibition [%]
1,O=C(Cn1cc(C(=O)c2ccccc2)c2ccccc21)Nc1cccc(C(F)(F)F)c1,9.64
2,O=C(NCCc1nc2ccccc2[nH]1)c1ccc(Cl)c([N+](=O)[O-])c1,25.5
3,O=C(Cn1cnc2ccccc21)Nc1cccc([N+](=O)[O-])c1,-2.2
4,COc1ccc(NC(=O)CSc2nnc3c4cc(C)ccc4n(C)c3n2)cc1,8.46
5,CC(CC(=O)Nc1cccc(Br)c1)=NNC(=O)c1ccc(O)cc1O,4.55
6,CCCCCCCCCC1NC(C(=O)O)Cc2c1[nH]c1ccccc21 (centres undefined),9.9
7,CCN(CC)C(=O)C(=O)c1cn(CC(=O)N2CCCc3ccccc32)c2ccccc12,-1.92
8,O=C(NCc1nc2ccccc2[nH]1)C1=C[C@H](c2csc3ccccc23)C[C@H](OCCCCO)O1,2.21
9,CNC(=S)N(CCc1ccccc1)C1CC(=O)N(c2ccc(Br)cc2)C1=O (centres undefined),83.7
10,O=C(C[C@H]1C(=O)N(Cc2ccccc2)C[C@@H]1c1ccc(Br)cc1)Nc1ccc(Br)cc1,-8.54
11,Cc1ccc(NC(=O)CN(C)C(=O)CCSc2ccc(F)cc2)cc1,-21.5
12,O=C(NCc1nc2ccccc2[nH]1)C1=C[C@H](c2ccccc2)C[C@H](OCc2ccc(CO)cc2)O1,12.7
13,O=C(NCCc1nc2ccccc2[nH]1)c1c(F)cccc1F,0.73
14,Cc1cccc2[nH]c(C3CCCN(C(=O)c4cccc5cccnc45)C3)nc12 (centres undefined),2.39
15,CC(C)c1nc2ccc(C(=O)N(C)CCc3nc4ccc(F)cc4[nH]3)cc2o1,0.38
16,O=C(Cn1cc(C(=O)C(=O)N2CCOCC2)c2ccccc21)NCc1ccccc1,10.3
17,CC(C)OCCCN1CC(=O)N2C(c3cccc([N+](=O)[O-])c3)c3[nH]c4ccccc4c3C[C@H]2C1=O (some centres undefined),-3.65
